Compounds with a hit are over-represented: about 3.5% of the library has one in this group of screens.
HIV Env fusion – HIV envelope-mediated fusion inhibition; AID 651610; HeLa-JRFL Env/CEM21 cell fusion, luciferase; inhibition, % at 12.3 µM; 360,000 tested, 1.1% active;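 active = mean replicate inhibition score of at least 50 and every replicate individually at or above 50; inconclusive = only one of the two criteria met; inactive = mean below 50 and not all replicates reaching 50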
rRNA inh HTS – inhibitors of bacterial rRNA selective over humanized ribosomes | E. coli WT GFP vs humanized-ribosome RFP mutants, fluorescence, 24 h; stronger effect = lower value; DMSO median 0, no signal -100 | GFP signal change (wild-type ribosome), % (no concentration beside the values) | 350,000 tested, 1.6% active | AID 720706;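 active = significant combined selectivity score with lowered wild-type GFP, culture density cut under 30%, mutant RFP and density less affected; inactive = any of these conditions unmet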
Cneo AK release – causes C. neoformans cell lysis; adenylate kinase release luminescence, 4 h; normalised: neutral wells 0, clomiphene wells 100; lysis activity, % at 15 µM; 360,000 tested, 0.2% active; AID 651654;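 active = mean lysis activity across replicates of at least 80%, whatever share of replicates individually reach that level; inactive = mean lysis activity below 80%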
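Material: C. neoformans cells | Amount: Yeast cell density of 5 × 10^6 cells/mL | Medium: Fresh YPD growth medium | Dosing: Single dose | Times: Static 4 h at 37 °C with compound, 1 h detection | Detection: AK luminescence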
FGF22 binding-1 – shifts melting point of recombinant human FGF22; activity (Tm shift, normalised), % at 9.99 µM; AID 651658; 340,000 tested, 1.5% active; Q9HCT0; recombinant FGF22 thermal shift, SYPRO orange fluorescence; percent of sucrose octasulfate shift, DMSO zero;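 active = mean Tm shift, scaled 0 neutral to 100 positive control, at about 1.3% or above, every replicate too, limit read from the data; inconclusive = no clear call, values can overlap the other calls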
Target sequence (Q9HCT0 whole entry, looked up): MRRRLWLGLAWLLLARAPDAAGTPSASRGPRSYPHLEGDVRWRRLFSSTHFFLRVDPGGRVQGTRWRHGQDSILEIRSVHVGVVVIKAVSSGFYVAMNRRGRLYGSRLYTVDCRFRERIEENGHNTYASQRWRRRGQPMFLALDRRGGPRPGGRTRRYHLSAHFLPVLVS
PGC1a acetyl inh – lowers PGC1a acetylation signal in U2OS cells | AlphaScreen anti-acetyl-lysine; with virally co-expressed GCN5 acetyltransferase | inhibition, % at 15.6 µM | 350,000 tested, 0.17% active;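 active = every replicate shows inhibition of at least 40%; inconclusive = mean inhibition at least 40% but some replicate below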
ERAP1 HTS inh – inhibitors of human ERAP1 aminopeptidase. Q9NZ08. recombinant ERAP1, Leu-AMC fluorescence, 60 min. inhibition, % at 10.7 µM. 340,000 tested, 0.15% active;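 active = mean replicate inhibition of at least 30%, or all replicates individually reaching that 30% level; inactive = mean below 30% and not every replicate reaching it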
FGF22 binding-2 – binds human FGF22 shifting its melting temperature; shares compounds with FGF22 binding-1; recombinant FGF22 thermal shift, SYPRO orange fluorescence; thermal shift activity, °C (ΔTm) at 38 µM; 1,000 tested, 2% active;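 active = fitted rise in melting shift crosses a set limit at or below the top valid dose tested; inconclusive = flat fit at mid-level activity, or a poor quality fit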
FGF22 TSA DP – binders of human FGF22 by thermal shift | shares compounds with FGF22 binding-1 | AID 743017 | Thermal shift assay, SYPRO orange, melting temperature shift | 50 tested, under 10 active | Tm shift (activity), % at 38 µM;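 active = compounds whose fitted dose curve of melting temperature shift rises past a set threshold within the tested doses; inconclusive = flat curve at moderate activity, or poor curve fit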
SYPRO no-protein – compound-only SYPRO artifact for FGF22 binders. 1,000 tested, 2% active. compound-only SYPRO orange thermal shift counter-screen, no protein. shares compounds with FGF22 binding-1. AC50, µM (series often up to 38 µM). AID 743019;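 active = rising signal whose fitted curve reaches the 0.54 level within the top valid dose, showing a melting point, actives reach about 13 µM in these data; inactive = the rest, including activity in the opposite direction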; note: value is where the raw curve crosses a fixed level and not half-maximal
A number is an active result; - = inactive; ? = inconclusive; . = no result shown.

SMILES	HIV Env fusion	rRNA inh HTS	Cneo AK release	FGF22 binding-1	PGC1a acetyl inh	ERAP1 HTS inh	FGF22 binding-2	SYPRO no-protein	others
Cc1ccc(S(=O)(=O)/N=C/N(C)C)cc1	.	.	-	.	-	.	.	.
COc1ccccc1NC(=O)CCCNC(=O)Cn1cnc2sc(C)c(C)c2c1=O	-	-	-	-	-	-	.	.
CO[C@@H](CN(C)S(=O)(=O)c1cccc(Cl)c1)[C@@H](C)CN([C@H](C)CO)S(=O)(=O)c1cccc(Cl)c1	.	-	-	1.6	-	-	-	-
CCOc1ccc2nc(SC3CC(=O)N(c4ccccc4)C3=O)sc2c1 (stereo unspecified)	.	.	-	.	-	.	.	.
O=C(N/N=C/c1ccncc1)c1cccc(N/N=C/c2ccncc2)c1	-	-	.	1.5	.	-	-	-
Cn1c(NCc2ccccc2)nc2cc(-c3ccccc3)sc2c1=O	-	-	-	-	.	-	.	.
C[n+]1ccn(CC(=O)c2cccs2)c1	-	-	-	-	-	-	.	.
O=C(N/N=C/c1ccc(Cl)cc1)c1ccc2nc[nH]c2c1	-	-	-	2.5	-	-	-	-
CC(C)NC(=O)N1C[C@@H]2[C@H](c3ccccc31)[C@@H](CO)N2Cc1ccccn1	.	-	-	15	-	-	-	-
O=C(N/N=C/c1ccc(-c2cccc([N+](=O)[O-])c2)o1)c1ccc([N+](=O)[O-])cc1	-	-	.	1.6	.	-	-	-
COc1ccc(S(=O)(=O)N(C)C[C@@H]2Oc3c(NC(=O)c4cc(C)nn4C)cccc3C(=O)N([C@H](C)CO)C[C@H]2C)cc1	.	-	-	1.3	-	-	-	-
O=C(CCCn1c(SCc2cc(=O)n3ccccc3n2)nc2ccccc2c1=O)NCC1CCCO1 (stereo unspecified)	-	-	-	-	-	-	.	.
Cn1cccc1Cc1nnc(SCC(=O)Nc2cccc(Cl)c2)n1-c1ccc(F)cc1	-	-	-	-	-	-	.	.
CCCNC(=O)N1C[C@@H]2[C@H](c3ccccc31)[C@H](CO)N2Cc1ccc(F)cc1	.	-	-	1.3	-	-	-	-
Cc1ccc(S(=O)(=O)NCc2cccnc2)cc1C	-	-	-	3.2	-	-	-	-
COc1ccc(-c2csc(NC(=O)CN3C(=O)C4CCCCC4C3=O)n2)c(OC)c1 (stereo unspecified)	-	-	-	1.6	-	-	-	10µM
COC(=O)C(C)Oc1cc(OC(C)C(=O)OC)c2c(C)c(Cl)c(=O)oc2c1 (stereo unspecified)	-	.	-	1.6	-	-	.	-
CC(C)c1ccc(/C=C/C(=O)N2CCOCC2)cc1	-	-	-	-	-	-	.	.
Cc1noc(NS(=O)(=O)c2ccc(NC(=O)c3nn(-c4ccc(F)cc4)ccc3=O)cc2)c1C	-	-	-	-	-	-	.	.
Cc1ccc(NC(=O)c2ccc(S(=O)(=O)NCc3cccnc3)cc2)c(C)c1	-	-	-	1.6	.	-	-	-
CCC(=O)N1CC2(C1)[C@H](c1ccc(-c3cccc(C)c3)cc1)[C@@H](CO)N2S(C)(=O)=O	.	-	.	4.5	-	-	-	-
C=CCOc1ccc(/C(O)=C2/C(=O)C(=O)N(CCN3CCOCC3)C2c2ccc(C)cc2)cc1 (stereo unspecified)	-	.	-	.	-	.	.	.
CCN(CC)c1ccc2cc(S(=O)(=O)c3ccc(Cl)cc3)c(=O)oc2c1	-	-	-	24	-	.	-	-
CC(=O)Nc1ccc(NC(=O)Nc2ccccc2)cc1	-	-	-	1.8	.	-	-	-	FGF22 TSA DP=-
CO[C@H]1CC[C@@H]2CCOc3c(C#N)cccc3C(=O)N(C)C[C@@H](OC)[C@@H](C)C(=O)N(C)C[C@H]1O2	-	-	-	-	.	-	.	.
SMILES	HIV Env fusion	rRNA inh HTS	Cneo AK release	FGF22 binding-1	PGC1a acetyl inh	ERAP1 HTS inh	FGF22 binding-2	SYPRO no-protein	others
COCC(=O)NC[C@H]1[C@H](c2ccc(C3=CCCC3)cc2)[C@@H](CO)N1C(C)=O	.	-	-	1.3	-	-	-	-
COc1ccc(CN(C)C[C@H]2Oc3ccc(NS(=O)(=O)c4ccccc4)cc3C(=O)N([C@@H](C)CO)C[C@H]2C)cc1	.	-	-	-	-	-	.	.
COc1cc(C2Nc3cc(C)c(C)cc3NC3=C2C(=O)CC(C)(C)C3)ccc1OC(C)=O (stereo unspecified)	-	.	-	-	-	-	.	.
CC(=O)N1[C@H](CO)[C@@H](c2ccccc2)C12CN(C(=O)c1ccccn1)C2	.	-	.	1.3	-	-	-	-
O=S(=O)(c1cccc2ccccc12)N1CCC2CC1c1cc(-c3ccc(F)cc3)ccc12 (stereo unspecified)	-	-	-	-	-	-	.	.
COc1ccccc1N1C(C)=CC(=C(C#N)c2nc3ccccc3s2)C=C1C	-	-	.	-	.	-	.	.
O=C1CN(c2ccccc2)C(=O)N1	-	-	-	-	-	-	.	.
Nc1nc(O)c(Sc2ccccc2[N+](=O)[O-])c(=O)[nH]1	-	-	-	1.9	.	-	-	-
COc1ccc(C(=O)N2CCCCC2)cc1S(=O)(=O)Nc1cccc(C(=O)O)c1	.	-	-	1.7	-	-	-	11µM
CCN(CCn1cccn1)C(=O)CCc1nnc(Cc2c[nH]c3ccccc23)o1	-	-	.	12	.	-	-	-
Oc1ccccc1-c1n[nH]c(-c2ccccc2O)n1	-	-	.	-	.	-	.	.
COc1ccccc1CN(C)CC(=O)Nc1cccc(S(=O)(=O)N2CCCCC2)c1	?	-	-	-	-	-	.	.
Cn1c(=O)c2c(-c3ccccc3)n(-c3cc(Cl)c([N+](=O)[O-])cc3O)cc2n(C)c1=O	-	-	-	1.6	-	-	.	-
CCNC(=S)N(Cc1ccccc1)Cc1nc2ccccc2c(=O)[nH]1	.	-	-	-	-	-	.	.
COc1ccc(NS(=O)(=O)c2cccc(C(=O)NN=Cc3ccc(OC)c(O)c3)c2)cc1	-	-	-	34	-	-	-	-
O=C(CSc1ncnc2sccc12)Nc1ccccc1F	-	-	.	-	.	-	.	.
Cc1nnc(-c2ccc(N3CCOCC3)c([N+](=O)[O-])c2)o1	.	.	-	.	-	.	.	.
O=C(NC[C@@H]1[C@H](c2ccccc2)[C@H](CO)N1C(=O)Cc1cccnc1)C1CC1	.	-	-	1.4	-	-	-	-
CCOC(=O)c1ccc(NC(=O)NC2=NCCS2)cc1	-	-	.	-	.	-	.	.
COCC(=O)N1CC2(C1)[C@@H](c1ccccc1)[C@@H](CO)N2C(=O)NC1CCCC1	.	-	.	1.4	-	-	-	-

High-throughput results: PubChem BioAssay, Broad Institute
